The test system of one series is Leishmania infantum. Briefly: Antileishmanial activity against Leishmania infantum amastigote form assessed as parasite growth inhibition at 50 uM after 72 hrs by steady-Glo reagent based assay relative to control. Type of series: functional. The method, boiled down:
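Intramacrophage L. infantum amastigotes in THP-1-derived macrophages, tested at 50 μM or in dose-response. Plates held 72 h at 37 °C, 5% CO2. Medium was replaced by PBS, macrophages lysed, and parasites read by Steady-Glo luminescence. High-content imaging gave host cell number, infection ratio (infected/total cells) and parasites per infected cell. Values are means of at least two independent experiments.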

Series [1] deals with Trypanosoma brucei. The series can be described thus: Potentiation of methotrexate-induced antitrypanosomal activity against Trypanosoma brucei Lister 427 bloodstream form assessed as combination index at EC50 after 72 hrs by resazurin dye-based assay. The class given is functional.
In series [2] the test system is Trypanosoma brucei. Briefly: Antitrypanosomal activity against Trypanosoma brucei Lister 427 bloodstream form assessed as parasite growth inhibition at 50 uM after 72 hrs by SYBR Green assay relative to control. The class given is functional. To be noted: Lister 427, 72 h, read-out: GI.
In the next series the target is T1, CYP1A2 (Homo sapiens, UniProt P05177).
T1 sequence (P05177 whole entry): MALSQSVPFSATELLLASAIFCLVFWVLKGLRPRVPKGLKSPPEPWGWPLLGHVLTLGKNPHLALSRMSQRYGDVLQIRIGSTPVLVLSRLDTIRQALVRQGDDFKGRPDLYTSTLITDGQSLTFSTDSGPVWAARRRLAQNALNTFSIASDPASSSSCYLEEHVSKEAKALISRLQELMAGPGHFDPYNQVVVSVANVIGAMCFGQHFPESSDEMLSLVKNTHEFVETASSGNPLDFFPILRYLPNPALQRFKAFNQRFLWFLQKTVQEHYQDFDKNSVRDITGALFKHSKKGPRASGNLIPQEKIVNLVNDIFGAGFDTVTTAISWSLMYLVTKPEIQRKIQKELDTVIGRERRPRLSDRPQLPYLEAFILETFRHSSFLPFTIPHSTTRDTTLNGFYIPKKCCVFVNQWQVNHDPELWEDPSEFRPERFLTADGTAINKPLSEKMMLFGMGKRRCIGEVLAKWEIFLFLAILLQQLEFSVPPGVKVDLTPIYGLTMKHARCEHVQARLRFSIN
The series can be described thus: Inhibition of human microsomal CYP1A2 expressed in baculovirus infected BTI-TN-5B1-4 cells at 10 uM incubated for 30 mins by luciferase assay relative to control. Type of series: ADME. The method in brief: (§1)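 CYP1A2, 2C9, 2C19, 2D6 and 3A4 in microsomes from baculovirus-infected insect cells, each with a P450-Glo luminogenic substrate. Inhibition read as loss of light; single-point at 10 μM, triplicate.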

The next series concerns the target CYP3A4 (Homo sapiens, UniProt P08684). The series can be described thus: Inhibition of human microsomal CYP3A4 expressed in baculovirus infected BTI-TN-5B1-4 cells at 10 uM incubated for 30 mins by luciferase assay relative to control. The class given is ADME. The method, boiled down:
as §1

The subject of series [3] is Trypanosoma brucei. Briefly: Antitrypanosomal activity against Trypanosoma brucei Lister 427 bloodstream form after 72 hrs by SYBR Green assay. Type of series: functional, organism-based. As to conditions: Lister 427, 72 h.
The test system of series [4] is Trypanosoma brucei. Briefly: Potentiation of methotrexate-induced antitrypanosomal activity against Trypanosoma brucei Lister 427 bloodstream form at 10 uM after 72 hrs by resazurin dye-based assay. The class given is functional.
The nature of series [5]: Cytotoxicity against human THP1 cells assessed as viable cells at 100 uM after 72 hrs by MTT assay relative to control. Type of series: cell-based, THP-1. As to conditions: read-out: Activity. The method, boiled down:
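THP-1-derived macrophages exposed to compounds for 72 h, tested at 100 μM or in dose-response; viability read by MTT colorimetric assay.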

Another series concerns the target CYP2C9 (Homo sapiens, UniProt P11712). Briefly: Inhibition of human microsomal CYP2C9 expressed in baculovirus infected BTI-TN-5B1-4 cells at 10 uM incubated for 30 mins by luciferase assay relative to control. Type of series: ADME. The method in brief:
as §1

In the next series the target is CYP2D6 (Homo sapiens, UniProt P10635). The series can be described thus: Inhibition of human microsomal CYP2D6 expressed in baculovirus infected BTI-TN-5B1-4 cells at 10 uM incubated for 30 mins by luciferase assay relative to control. The class given is ADME. The method in brief: as §1
In series [6] the target is T2, Pteridine reductase 1 (Leishmania major) (UniProt Q01782).
T2 sequence (whole entry): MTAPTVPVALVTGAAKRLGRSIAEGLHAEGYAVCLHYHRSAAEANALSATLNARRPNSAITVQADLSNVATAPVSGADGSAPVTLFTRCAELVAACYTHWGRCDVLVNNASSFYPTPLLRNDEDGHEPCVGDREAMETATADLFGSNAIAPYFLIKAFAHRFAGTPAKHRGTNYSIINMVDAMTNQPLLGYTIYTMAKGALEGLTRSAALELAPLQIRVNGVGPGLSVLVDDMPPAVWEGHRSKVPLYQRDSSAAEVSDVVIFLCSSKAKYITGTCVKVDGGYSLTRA
Briefly: Inhibition of Leishmania major PTR1 at 50 uM using H2B as substrate in presence of NADPH by photometric analysis relative to control.

Series [7] has as its target T3, Pteridine reductase, putative (Trypanosoma brucei) (UniProt Q581W1).
T3 sequence (whole entry): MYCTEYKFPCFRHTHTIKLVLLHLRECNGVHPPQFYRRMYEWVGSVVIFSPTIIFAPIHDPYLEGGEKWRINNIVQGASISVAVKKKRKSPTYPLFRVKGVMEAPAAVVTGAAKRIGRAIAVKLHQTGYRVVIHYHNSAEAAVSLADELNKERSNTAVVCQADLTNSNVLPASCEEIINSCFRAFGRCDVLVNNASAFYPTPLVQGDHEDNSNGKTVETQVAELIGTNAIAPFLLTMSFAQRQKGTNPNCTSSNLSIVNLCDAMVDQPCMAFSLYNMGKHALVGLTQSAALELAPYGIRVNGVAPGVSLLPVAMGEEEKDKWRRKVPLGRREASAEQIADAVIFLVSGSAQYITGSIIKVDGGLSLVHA
Briefly: Inhibition of Trypanosoma brucei PTR1 at 50 uM using H2B as substrate in presence of NADPH by photometric analysis relative to control.

A further series concerns the target CYP2C19 (Homo sapiens, UniProt P33261). The series can be described thus: Inhibition of human microsomal CYP2C19 expressed in baculovirus infected BTI-TN-5B1-4 cells at 10 uM incubated for 30 mins by luciferase assay relative to control. The class given is ADME. The method in brief: as §1
For series [8], the system named is Trypanosoma brucei. The series can be described thus: Potentiation of methotrexate-induced antitrypanosomal activity against Trypanosoma brucei Lister 427 bloodstream form assessed as dose reduction index for methotrexate at EC50 after 72 hrs by resazurin dye-based assay. The class given is functional.
Series [9] is described as follows: Cytotoxicity against human U2OS cells assessed as viable cells at 50 uM after 72 hrs by MTT assay relative to control. Type of series: cell-based. As to conditions: read-out: Activity.
In series [10] the test system is Trypanosoma cruzi. The series can be described thus: Antitrypanosomal activity against Trypanosoma cruzi amastigote form infected in human U2OS cells assessed as parasite growth inhibition after 72 hrs. The class given is functional, organism-based. The method, boiled down:
(§2)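 U2OS monolayers grown for 24 h, then infected with tissue-derived trypomastigotes of T. cruzi Y strain. Compounds were added 24 h after infection at 50 μM (single-point) or in dose-response, with 72 h exposure. Plates were fixed, stained and analysed by high-content imaging; activity was normalized to infected and non-infected controls. Means of at least two experiments; benznidazole as reference.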

Series [11] has as its system Trypanosoma cruzi. The series can be described thus: Antitrypanosomal activity against Trypanosoma cruzi amastigote form infected in human U2OS cells assessed as parasite growth inhibition at 50 uM after 72 hrs relative to control. To be noted: read-out: GI. Type of series: functional. The method in brief:
as §2

Calls of active or inactive are those of the source. The rule behind the calls is not given here.

Sequence of CYP2D6 (P10635 whole entry): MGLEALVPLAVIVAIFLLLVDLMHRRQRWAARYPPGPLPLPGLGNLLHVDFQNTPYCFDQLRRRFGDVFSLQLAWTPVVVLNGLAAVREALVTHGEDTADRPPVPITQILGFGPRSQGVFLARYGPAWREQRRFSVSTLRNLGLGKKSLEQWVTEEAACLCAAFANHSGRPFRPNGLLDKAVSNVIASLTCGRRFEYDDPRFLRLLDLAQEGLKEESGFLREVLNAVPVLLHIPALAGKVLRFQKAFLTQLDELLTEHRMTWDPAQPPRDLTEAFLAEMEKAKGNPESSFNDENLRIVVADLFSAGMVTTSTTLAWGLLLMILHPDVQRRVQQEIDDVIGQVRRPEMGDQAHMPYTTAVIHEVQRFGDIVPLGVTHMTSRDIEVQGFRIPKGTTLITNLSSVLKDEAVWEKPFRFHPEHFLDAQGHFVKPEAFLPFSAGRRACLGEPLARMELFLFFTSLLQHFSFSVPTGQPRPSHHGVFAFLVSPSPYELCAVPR
Sequence of CYP2C19 (P33261 whole entry): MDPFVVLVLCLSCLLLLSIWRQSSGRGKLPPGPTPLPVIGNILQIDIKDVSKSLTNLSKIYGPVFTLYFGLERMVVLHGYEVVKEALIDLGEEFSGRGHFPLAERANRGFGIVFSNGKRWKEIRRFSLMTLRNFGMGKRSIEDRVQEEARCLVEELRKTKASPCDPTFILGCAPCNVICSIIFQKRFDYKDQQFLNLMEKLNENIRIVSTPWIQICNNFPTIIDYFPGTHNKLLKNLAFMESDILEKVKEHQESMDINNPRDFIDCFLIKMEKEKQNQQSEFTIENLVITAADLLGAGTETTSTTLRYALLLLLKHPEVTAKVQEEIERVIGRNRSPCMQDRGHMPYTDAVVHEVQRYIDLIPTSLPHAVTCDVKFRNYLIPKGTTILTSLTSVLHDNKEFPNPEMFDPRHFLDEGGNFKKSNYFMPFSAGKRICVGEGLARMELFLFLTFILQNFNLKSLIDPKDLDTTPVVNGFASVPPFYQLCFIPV
Sequence of CYP2C9 (P11712 whole entry): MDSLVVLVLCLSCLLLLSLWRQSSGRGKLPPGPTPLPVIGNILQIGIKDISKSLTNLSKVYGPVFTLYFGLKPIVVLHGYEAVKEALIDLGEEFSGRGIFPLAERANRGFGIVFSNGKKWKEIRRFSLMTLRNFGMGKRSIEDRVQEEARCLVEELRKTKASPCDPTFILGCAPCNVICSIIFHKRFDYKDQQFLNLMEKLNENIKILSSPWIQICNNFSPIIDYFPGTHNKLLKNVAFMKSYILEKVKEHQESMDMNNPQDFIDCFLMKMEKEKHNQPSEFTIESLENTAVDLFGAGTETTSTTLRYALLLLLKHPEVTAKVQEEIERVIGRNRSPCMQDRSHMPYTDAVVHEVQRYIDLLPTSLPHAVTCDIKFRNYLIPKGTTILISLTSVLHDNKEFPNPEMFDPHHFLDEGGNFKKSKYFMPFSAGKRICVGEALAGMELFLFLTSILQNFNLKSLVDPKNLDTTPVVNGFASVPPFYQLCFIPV
Sequence of CYP3A4 (P08684 whole entry): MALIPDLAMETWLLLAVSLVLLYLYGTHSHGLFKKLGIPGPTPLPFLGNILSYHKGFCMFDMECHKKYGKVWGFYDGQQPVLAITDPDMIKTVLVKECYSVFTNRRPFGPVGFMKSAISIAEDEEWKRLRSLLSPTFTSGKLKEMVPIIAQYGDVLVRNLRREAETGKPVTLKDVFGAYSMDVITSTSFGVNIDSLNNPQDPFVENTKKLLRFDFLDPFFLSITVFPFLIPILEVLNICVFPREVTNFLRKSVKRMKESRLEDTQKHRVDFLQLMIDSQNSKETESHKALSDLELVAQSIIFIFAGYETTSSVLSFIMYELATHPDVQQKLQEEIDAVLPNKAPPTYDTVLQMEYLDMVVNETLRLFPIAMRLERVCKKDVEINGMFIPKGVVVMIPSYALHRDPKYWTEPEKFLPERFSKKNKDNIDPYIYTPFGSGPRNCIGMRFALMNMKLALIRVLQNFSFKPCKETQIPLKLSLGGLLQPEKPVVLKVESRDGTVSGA

Consider `COc1ccc(-c2cccc(/C=N/NC(N)=S)c2)cc1OC`, for which the “growth inhibition (GI)” value in the series with Leishmania infantum is “inactive”. Further, the CI in the series with Trypanosoma brucei [1] came to 0.28. The inhibition of growth at 50 µM came to 93.9% in the series on Trypanosoma brucei [2] and 82.4% in the series on Trypanosoma cruzi [11]. Besides, the inhibition at 0.5 h, 10 µM on CYP1A2 was 64.7%; on CYP3A4, -2.53%; against CYP2C9, 56.8%; against CYP2D6, 29.2%; against CYP2C19, 22.2%. The half-maximal effective concentration (EC50) with Trypanosoma brucei [3] was 7.45 µM; in the series with Trypanosoma cruzi [10], 29.5 µM. Also, in the series on Trypanosoma brucei [4], the PF amounted to 0.81. Also, the viability at 72 h, 100 µM in [5] was 40.9%. The results for the inhibition in [6] and in [7] were 4.76% and 3.09%, respectively. Besides, the Activity in the series on Trypanosoma brucei [8] turned out to be 6.36. The viability at 72 h, 50 µM in series [9] was 26.7%.
`NC(=S)N/N=C/c1ccc(OCc2ccc(Cl)c(Cl)c2)cc1`: the inhibition of growth at 50 µM in the series on Leishmania infantum (read-out: GI) is 80.5%; in the series on Trypanosoma brucei [2], 100%; with Trypanosoma cruzi [11] it was 80.5%. In addition, the CI with Trypanosoma brucei [1] came out at 0.41. The inhibition at 0.5 h, 10 µM on CYP1A2 was determined as 26.8%; against CYP3A4, 10.6%; on CYP2C9, 18.9%; at CYP2D6, 39.3%; at CYP2C19, 10.4%. Also, the 50% effective concentration (EC50) turned out to be 2.31 µM in the series on Trypanosoma brucei [3] and 1.31 µM in the series on Trypanosoma cruzi [10]. The PF with Trypanosoma brucei [4] amounted to 0.8. In addition, the viability at 72 h, 100 µM in series [5] was 38.8%. The values for the inhibition in series [6] and in series [7] were 0.59% and 0.36%, respectively. Further, in the series with Trypanosoma brucei [8], the Activity came to 6.56. The viability at 72 h, 50 µM in [9] turned out to be 65.5%.

Values taken from ChEMBL document CHEMBL4196006, “Aryl thiosemicarbazones for the treatment of trypanosomatidic infections” (Eur J Med Chem, 2018).
